# Assay results pooled from the literature.
# Target: Homeodomain-interacting protein kinase 4 (HIPK4, Homo sapiens, UniProt Q8NE63)
# Sequence (Q8NE63 1-616, as in one of the studies): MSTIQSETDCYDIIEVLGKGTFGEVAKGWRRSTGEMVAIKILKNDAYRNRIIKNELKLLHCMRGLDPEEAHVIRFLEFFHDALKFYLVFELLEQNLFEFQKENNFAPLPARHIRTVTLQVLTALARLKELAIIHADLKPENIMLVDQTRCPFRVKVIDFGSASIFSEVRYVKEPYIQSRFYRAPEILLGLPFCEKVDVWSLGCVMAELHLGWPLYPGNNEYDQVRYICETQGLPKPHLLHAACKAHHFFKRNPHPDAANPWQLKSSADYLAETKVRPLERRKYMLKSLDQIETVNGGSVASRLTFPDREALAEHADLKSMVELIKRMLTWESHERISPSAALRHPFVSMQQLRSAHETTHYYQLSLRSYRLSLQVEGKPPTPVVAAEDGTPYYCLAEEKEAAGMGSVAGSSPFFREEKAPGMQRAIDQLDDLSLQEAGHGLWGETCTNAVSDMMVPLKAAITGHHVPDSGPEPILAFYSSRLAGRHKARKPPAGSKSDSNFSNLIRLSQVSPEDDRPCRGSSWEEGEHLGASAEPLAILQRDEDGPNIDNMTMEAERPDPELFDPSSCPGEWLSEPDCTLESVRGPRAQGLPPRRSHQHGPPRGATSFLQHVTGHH
SMILES,assay,conditions,remaining binding
CN(c1ccnc(CNc2nc(Nc3ccc4c(c3)CC(=O)N4)ncc2C(F)(F)F)n1)S(C)(=O)=O,"cell-free assay, competition with immobilised ligand",1 µM,35%
O=C(NCCCN1CCOCC1)c1ccc(Nc2nccc(-c3cc4ccccc4s3)n2)cc1,"binding, competition with immobilised ligand",1 µM,5.8%
CN(C)C(=O)Cn1cc(-c2nc([C@@](C)(c3ccc(-c4cnc(N)nc4)cc3)C3CC3)no2)cn1,"cell-free assay, competition with immobilised ligand",1 µM,70%
COc1ncc2cc3ccccc3nc2c1C#N,"cell-free assay, competition with immobilised ligand",5 µM,100%
O=C(c1ccc(Nc2ncc(Cl)c(-c3ccc(Cl)s3)n2)cc1)N1CCC(N2CCCC2)CC1,"binding, competition with immobilised ligand",1 µM,3.6%
C[C@@H]1CCN(c2nccc(-c3cnn4ncccc34)n2)C1,binding,1 µM,92%
C[C@H](c1ccnc(Nc2nc3ccc(-c4cc(N(C)C)ncn4)cc3[nH]2)c1)N1CCN(C(=O)CC(F)(F)F)CC1,"cell-free assay, competition with immobilised ligand",0.1 µM,100%
CN(C)c1ncc(F)c(-c2cnn3ncccc23)n1,binding,1 µM,100%
COc1cnc(Nc2cccc(S(N)(=O)=O)c2)nc1N1CCN(c2ccccc2)CC1,"binding, competition with immobilised ligand",1 µM,99%
COc1ccc2c(c1)O[C@@H](c1ccc(OC)c(OC)c1)C[C@H]2NC(=O)C1(c2ccc3c(c2)OC(F)(F)O3)CC1,"cell-free assay, competition with immobilised ligand",1 µM,51%
N[C@@H]1CCN(c2nccc(-c3cnn4ncccc34)n2)C1,binding,1 µM,98%
O=C(c1ccc(Nc2nccc(-c3cc4ccccc4s3)n2)cc1)N1CCC(N2CCCC2)CC1,"binding, competition with immobilised ligand",1 µM,4.1%
Cc1cnn2ncc(-c3ccnc(N(C)C)n3)c2c1,binding,1 µM,77%
CN(C(=O)c1ccccc1)c1cc(N(C)c2ccc3c(c2)CCc2ccc(C(=O)NCCN4CCOCC4)cc2C3=O)ccc1F,"cell-free assay, competition with immobilised ligand",1 µM,100%
Nc1ncc2c(n1)-c1c([nH]c3ccc(C#CC4CC4)cc13)CCCC2,"binding, competition with immobilised ligand",1 µM,95%
COc1ccnn2ncc(-c3ccnc(N(C)C)n3)c12,binding,1 µM,100%
FC(F)(F)Oc1cccc(-c2cnc3ccc(-c4ccncc4)nn23)c1,"cell-free assay, competition with immobilised ligand",5 µM,5.2%
O=C(NCC1CCOCC1)c1n[nH]cc1NC(=O)c1c(F)cccc1F,"binding, competition with immobilised ligand",1 µM,78%
F[C@@H]1CCN(c2nccc(-c3cnn4ncccc34)n2)C1,binding,1 µM,90%
C[C@@H](c1ccc(-n2cnc3c(N)ncnc32)cc1)N1CCc2nn(C)c(Cc3ccccc3)c2C1=O,"binding, competition with immobilised ligand",0.1 µM,100%
O=c1nc(-c2ccccn2)sc2ccccc12,"binding, competition with immobilised ligand",1 µM,85%
C=CC(=O)N1CCC(C(=O)NCC(=O)N2CCN(c3nc(-c4cnc(N)nc4C(F)F)nc(N4CCOCC4)n3)CC2)CC1,"binding, competition with immobilised ligand",1 µM,100%
